Results taken from PMC5519669 (Forensic Toxicology, 2017).
Entries after “also recorded” stand apart in the source; their conditions may differ.

What was measured:
[1] = Clearance in rat liver microsome incubation; assay type: in vitro ADME; conditions: for half-life at 1 µM / microsomal CLint at 1 µM: male, Sprague-Dawley, rat, pooled rat liver microsomes, pH 7.4; for Parent compound after incubation: rat liver microsome incubations, after 3 h incubations; for ER (extraction ratio) / CLH (estimated hepatic clearance) / CLint (estimated intrinsic clearance): rat liver microsomes; for CLH (estimated hepatic clearance): from CLint and liver blood flow; for CLint (estimated intrinsic clearance): scaled to whole-liver dimensions
[2] = Rat plasma kinetics after intraperitoneal injection; assay type: in vivo; conditions: for AUC(0-inf) / AUC(0-t) / Cmax / half-life: 3 mg/kg; for half-life: non-compartmental analysis; for Untransformed parent compound in plasma: 24 h post-dosing
[3] = Clearance in human liver microsome incubation; assay type: in vitro ADME; conditions: for Parent compound after incubation: human liver microsome incubations, after 3 h incubations; for ER (extraction ratio) / CLH (estimated hepatic clearance) / CLint (estimated intrinsic clearance): human liver microsomes; for CLH (estimated hepatic clearance): from CLint and liver blood flow; for CLint (estimated intrinsic clearance): scaled to whole-liver dimensions
male rats = assay: Rectal body temperature; assay type: in vivo, rat; conditions: 3 mg/kg i.p.; for Hypothermic effect compared to vehicle injection: 3 mg/kg; for Mean rectal body temperature versus vehicle: at 15 and 30 min and 1, 2, and 4 h post-injection
Method in brief: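 Male Long–Evans rats (49 days old, jugular-catheterised, n = 4/group) were housed singly in metabolic cages and given test compound i.p. at 3 mg/mL in 7.8% polysorbate 80/92.2% saline at 1 mL/kg, with a vehicle group. Rectal temperature was taken by digital thermometer 15 min pre-dose and 15, 30 min, 1, 2, 4, 8, 24 h post-dose. Analysis used mixed two-factor ANOVA, then Dunnett's tests versus vehicle per time point.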

[4] = male, Long-Evans, rat, plasma, ip
[5] = male, Long-Evans, rat, plasma, ip, Half-life, rat plasma, 3 mg/kg i.p.
[6] = male, human, pooled human liver microsomes, pH 7.4

SMILES | half-life at 1 µM [1] [min] | microsomal CLint at 1 µM [1] [µL/min/mg] | Parent compound after incubation [1] | ER (extraction ratio) [1] | CLH (estimated hepatic clearance) [1] [mL/min/kg body wt.] | CLint (estimated intrinsic clearance) [1] [mL/min/kg body wt.] | AUC(0-inf) [2, 4] [ng·h/mL] | AUC(0-t) [2, 4] [ng·h/mL] | Cmax [2, 4] [ng/mL] | half-life [2, 5] [min] | Untransformed parent compound in plasma ([2]; rat plasma, 3 mg/kg i.p.) | Parent compound after incubation [3] | ER (extraction ratio) [3] | CLH (estimated hepatic clearance) [3] [mL/min/kg body wt.] | CLint (estimated intrinsic clearance) [3] [mL/min/kg body wt.] | half-life at 1 µM [3, 6] [min] | Hypothermic effect compared to vehicle injection (male rats) | Mean rectal body temperature versus vehicle (male rats) | further results
CC(C)(NC(=O)c1cn(CCCCCF)c2ccccc12)c1ccccc1 [5F-CUMYL-PICA, 1-(5-fluoropentyl)-N-(2-phenylpropan-2-yl)-1H-indole-3-carboxamide] | 1.19 | 580 | still detectible | 0.95 | 52.44 | 1048.24 | 843 | 582 | 65.2 | 720 | detectible | still detectible | 0.96 | 19.15 | 453.05 | 1.77 | produced hypothermic effects; also recorded: moderate hypothermic effects | significant hypothermic effects | microsomal CLint at 1 µM [3, 6]: 390 µL/min/mg
CCCCCn1cc(C(=O)NC(C)(C)c2ccccc2)c2ccccc21 [CUMYL-PICA, 1-pentyl-N-(2-phenylpropan-2-yl)-1H-indole-3-carboxamide] | 2.24 | 310 | still detectible | 0.91 | 50.22 | 556.88 | 1210 | 1090 | 130 | 420 | detectible | still detectible | 0.87 | 17.43 | 135.46 | 5.92 | produced hypothermic effects; also recorded: moderate hypothermic effects | significantly reduced | CL/F (observed apparent clearance) ([2]; rat plasma, 3 mg/kg i.p.): 43.31 mL/min/kg body wt.; half-life ([2]; rat plasma, 3 mg/kg i.p.): 436 min
